Test results as given in ChEMBL document CHEMBL1156988, “Synthesis and antibacterial studies of binaphthyl-based tripeptoids. Part 1” (2010).

Assays:
[1] = tested on: Staphylococcus aureus; experiment: Antibacterial activity against Staphylococcus aureus 6538P after overnight incubation; format: functional; conditions: Staphylococcus aureus, 6538P; read-out: MIC
Method in brief: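 Strains were grown in Luria Broth. Overnight stationary-phase cultures were diluted 1:1000 into fresh medium with twofold compound dilutions, highest typically 128 µg/ml, in 96-well plates. Incubated overnight at 37 °C. MIC recorded as the […].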

[2] = tested on: Enterococcus faecium; experiment: Antibacterial activity against vancomycin-resistant Enterococcus faecium 243 after overnight incubation; conditions: Enterococcus faecium, 243; read-out: MIC
[3] = tested on: Enterococcus faecium; experiment: Antibacterial activity against vancomycin-resistant Enterococcus faecium 449 after overnight incubation; conditions: Enterococcus faecium, 449; read-out: MIC
[4] = tested on: Enterococcus faecium; experiment: Antibacterial activity against vancomycin-resistant Enterococcus faecium 820 after overnight incubation; conditions: Enterococcus faecium, 820; read-out: MIC
[5] = tested on: Enterococcus faecium; experiment: Antibacterial activity against vancomycin-resistant Enterococcus faecium 987 after overnight incubation; conditions: Enterococcus faecium, 987; read-out: MIC

## C=CCOc1ccc2ccccc2c1-c1c(OCC(=O)N[C@H](CCCCN)C(=O)N[C@H](CCCNC(=N)N)C(=O)N[C@@H](CC=C)C(=O)OCc2ccccc2)ccc2ccccc12.Cl.Cl
[1]
  MIC: 1.95 µg/mL
[2]
  MIC: 31.3 µg/mL
[3]
  MIC: 31.3 µg/mL
[4]
  MIC: 31.3 µg/mL
[5]
  MIC: 31.3 µg/mL

## C=CCOc1ccc2ccccc2c1-c1c(OCC(=O)N[C@H](CCCNC(=N)N)C(=O)N[C@H](CCCNC(=N)N)C(=O)N[C@@H](CC=C)C(=O)OCc2ccccc2)ccc2ccccc12.Cl.Cl
[1]
  MIC: 31.3 µg/mL
[2]
  MIC: > 125 µg/mL
[3]
  MIC: 125 µg/mL
[4]
  MIC: 125 µg/mL
[5]
  MIC: > 125 µg/mL

## C=CCOc1ccc2ccccc2c1-c1c(OCC(=O)N[C@H](CCCCN)C(=O)N[C@H](CCCCN)C(=O)N[C@@H](CC=C)C(=O)OCc2ccccc2)ccc2ccccc12.Cl.Cl
[1]
  MIC: 3.9 µg/mL
[2]
  MIC: 125 µg/mL
[3]
  MIC: 62.5 µg/mL
[4]
  MIC: 62.5 µg/mL
[5]
  MIC: 125 µg/mL

## C=CCOc1ccc2ccccc2c1-c1c(OCC(=O)NCC(=O)N[C@H](CCCNC(=N)N)C(=O)N[C@@H](CC=C)C(=O)OCc2ccccc2)ccc2ccccc12.Cl
[1]
  MIC: 15.6 µg/mL
[2]
  MIC: > 125 µg/mL
[3]
  MIC: 125 µg/mL
[4]
  MIC: 125 µg/mL
[5]
  MIC: > 125 µg/mL

## C=CCOc1ccc2ccccc2c1-c1c(OCC(=O)N[C@H](C)C(=O)N[C@H](CCCNC(=N)N)C(=O)N[C@@H](CC=C)C(=O)OCc2ccccc2)ccc2ccccc12.Cl
[1]
  MIC: 5.2 µg/mL
[2]
  MIC: 62.5 µg/mL
[3]
  MIC: 62.5 µg/mL
[4]
  MIC: 62.5 µg/mL
[5]
  MIC: 62.5 µg/mL

## C=CCOc1ccc2ccccc2c1-c1c(OCC(=O)N[C@H](CC=C)C(=O)N[C@H](CCCNC(=N)N)C(=O)N[C@@H](CC=C)C(=O)OCc2ccccc2)ccc2ccccc12.Cl
[1]
  MIC: 15.6 µg/mL
[2]
  MIC: 125 µg/mL
[3]
  MIC: 125 µg/mL
[4]
  MIC: 62.5 µg/mL
[5]
  MIC: 125 µg/mL

## C=CCOc1ccc2ccccc2c1-c1c(OCC(=O)N[C@H](CC(C)C)C(=O)N[C@H](CCCNC(=N)N)C(=O)N[C@@H](CC=C)C(=O)OCc2ccccc2)ccc2ccccc12.Cl
[1]
  MIC: 3.9 µg/mL
[2]
  MIC: 62.5 µg/mL
[3]
  MIC: 31.3 µg/mL
[4]
  MIC: 31.3 µg/mL
[5]
  MIC: 62.5 µg/mL

## C=CCOc1ccc2ccccc2c1-c1c(OCC(=O)N[C@H](Cc2ccccc2)C(=O)N[C@H](CCCNC(=N)N)C(=O)N[C@@H](CC=C)C(=O)OCc2ccccc2)ccc2ccccc12.Cl
[1]
  MIC: 26.1 µg/mL
[2]
  MIC: > 125 µg/mL
[3]
  MIC: 62.5 µg/mL
[4]
  MIC: 31.3 µg/mL
[5]
  MIC: > 125 µg/mL

## C=CCOc1ccc2ccccc2c1-c1c(OCC(=O)N[C@H](CCCC)C(=O)N[C@H](CCCNC(=N)N)C(=O)N[C@@H](CC=C)C(=O)OCc2ccccc2)ccc2ccccc12.Cl
[1]
  MIC: 52.1 µg/mL
[2]
  MIC: 125 µg/mL
[3]
  MIC: 83 µg/mL
[4]
  MIC: 62.5 µg/mL
[5]
  MIC: 125 µg/mL

## C=CCOc1ccc2ccccc2c1-c1c(OCC(=O)N[C@H](CCCCN)C(=O)N[C@H](CCCNC(=N)N)C(=O)N[C@H](CC=C)C(=O)OCc2ccccc2)ccc2ccccc12.Cl.Cl
[1]
  MIC: 15.6 µg/mL
[2]
  MIC: 125 µg/mL
[3]
  MIC: 104 µg/mL
[4]
  MIC: 62.5 µg/mL
[5]
  MIC: 125 µg/mL

## C=CCOc1ccc2ccccc2c1-c1c(OCC(=O)N[C@H](CCCCN)C(=O)N[C@H](CCCNC(=N)N)C(=O)N[C@@H](CC(C)C)C(=O)OCc2ccccc2)ccc2ccccc12.Cl.Cl
[1]
  MIC: 1.95 µg/mL
[2]
  MIC: 31.3 µg/mL
[3]
  MIC: 31.3 µg/mL
[4]
  MIC: 31.3 µg/mL
[5]
  MIC: 31.3 µg/mL

## C=CCOc1ccc2ccccc2c1-c1c(OCC(=O)N[C@H](CC(C)C)C(=O)N[C@H](CCCNC(=N)N)C(=O)N[C@@H](C)C(=O)OCc2ccccc2)ccc2ccccc12.Cl
[1]
  MIC: 5.2 µg/mL
[2]
  MIC: 62.5 µg/mL
[3]
  MIC: 62.5 µg/mL
[4]
  MIC: 62.5 µg/mL
[5]
  MIC: 62.5 µg/mL

## C=CCOc1ccc2ccccc2c1-c1c(OCC(=O)N[C@H](CCCCN)C(=O)N[C@H](CCCNC(=N)N)C(=O)N[C@@H](C)C(=O)OCc2ccccc2)ccc2ccccc12.Cl.Cl
[1]
  MIC: 7.8 µg/mL
[2]
  MIC: 125 µg/mL
[3]
  MIC: 125 µg/mL
[4]
  MIC: 125 µg/mL
[5]
  MIC: 125 µg/mL

## C=CCOc1ccc2ccccc2c1-c1c(OCC(=O)N[C@H](CCCCN)C(=O)N[C@H](CCCNC(=N)N)C(=O)NCC(=O)OCc2ccccc2)ccc2ccccc12.Cl.Cl
[1]
  MIC: 3.9 µg/mL
[2]
  MIC: 125 µg/mL
[3]
  MIC: 62.5 µg/mL
[4]
  MIC: 125 µg/mL
[5]
  MIC: 125 µg/mL

## CC(C)CCOc1ccc2ccccc2c1-c1c(OCC(=O)N[C@H](CCCCN)C(=O)N[C@H](CCN)C(=O)N[C@@H](CC(C)C)C(=O)OCc2ccccc2)ccc2ccccc12.Cl.Cl
[1]
  MIC: 1.95 µg/mL
[2]
  MIC: 31.3 µg/mL
[3]
  MIC: 15.6 µg/mL
[4]
  MIC: 15.6 µg/mL
[5]
  MIC: 31.3 µg/mL
